Results collected from several papers.
Compare with care: the assays were run in different laboratories.
EGFR L858R: Epidermal growth factor receptor (EGFR, Homo sapiens, UniProt P00533, L858R)
EGFR: Epidermal growth factor receptor (EGFR, Homo sapiens, UniProt P00533)
EGFR G719S: Epidermal growth factor receptor (EGFR, Homo sapiens, UniProt P00533, G719S)
EGFR L861Q: Epidermal growth factor receptor (EGFR, Homo sapiens, UniProt P00533, L861Q)
EGFR L858R/T790M: Epidermal growth factor receptor (EGFR, Homo sapiens, UniProt P00533, L858R/T790M)
EGFR del746-750: Epidermal growth factor receptor (EGFR, Homo sapiens, UniProt P00533, del746-750)
EGFR T790M: Epidermal growth factor receptor (EGFR, Homo sapiens, UniProt P00533, T790M)
EGFR G719C: Epidermal growth factor receptor (EGFR, Homo sapiens, UniProt P00533, G719C)

Cc1ccc(C(=O)NCc2ccsc2)cc1C#Cc1cn(C(C)C)c2ncnc(N)c12 — activity vs control (EGFR L858R; enzyme activity; inhibitor; 1 µM): 56%
CC(C)[C@@H]1NC(=O)[C@H](CCCNC(=N)N)NC(=O)[C@H](Cc2ccc(O)cc2)NC(=O)[C@H](C(C)C)NC(=O)[C@H](C(C)C)NC(=O)[C@H](CCCNC(=N)N)NC(=O)[C@H](CC(=O)O)NC(=O)[C@H](CC(=O)O)NC(=O)CCNC(=O)[C@H](Cc2ccc(O)cc2)NC(=O)[C@H](Cc2ccc(O)cc2)NC(=O)[C@H](Cc2ccccc2)NC(=O)[C@@H](Cc2ccc(O)cc2)NC(=O)CSC[C@@H](C(=O)NCC(N)=O)NC(=O)CCNC1=O — kon (EGFR; binding; SPR): 258000 M⁻¹ s⁻¹
CN(c1nccc(-c2cnn3ncccc23)n1)C1CC1 — remaining binding (EGFR G719S; binding; 1 µM): 100%
CN(C)C(=O)Cn1cc(-c2nc(C3(c4ccc(-c5cnc(N)nc5)cc4)CC3)no2)cn1 — remaining binding (Epidermal growth factor receptor (EGFR, Homo sapiens, UniProt P00533, A750P/del747-749); cell-free assay; competition with immobilised ligand; 1 µM): 80%
CC/C(=N\NC(=O)NCc1cccc(O)c1)c1ccc(O)c(C)c1O — inhibition (EGFR L861Q; enzyme activity; inhibitor; 0.1 µM): 0.4%
O=C(Nc1cccnn1)N1CCC(=Cc2cccc(Oc3ccc(C(F)(F)F)cn3)c2)CC1 — remaining binding (EGFR L858R/T790M; cell-free assay; competition with immobilised ligand; 1 µM): 99%
Cc1cc(NC(=O)c2cccc3cc(-c4cccc5[nH]nc(N)c45)ccc23)ccc1F — activity vs control (EGFR L858R; enzyme activity; inhibitor; 0.1 µM): 112%
O=C(Nc1cccc(Nc2cc(Nc3cccc(C(F)(F)F)c3)ncn2)c1)C1CC1 — remaining signal (EGFR; cell-free assay; 0.5 µM): 5.82%
C[C@@H]1CN(c2cc(-c3nn(C)c4ccc(OC5(C)CC5)cc34)ncn2)C[C@H](C)O1 — remaining binding (EGFR L858R; cell-free assay; competition with immobilised ligand; 1 µM): 95%
O=C(NCC1CCOCC1)c1n[nH]cc1NC(=O)c1c(F)cccc1F — remaining binding (EGFR L858R/T790M; binding; competition with immobilised ligand; 1 µM): 97%
COc1cc(-c2cc(-c3ccc(N4CCNCC4)cc3)cnc2N)cc(OC)c1OC — inhibition (EGFR L861Q; enzyme activity; inhibitor; 1 µM): 33%
CC(C)[C@@H]1NC(=O)CC(c2ccccc2)NC(=O)CC(CCC(N)=O)NC(=O)[C@H](Cc2ccc(O)cc2)NC(=O)[C@H](Cc2ccc(O)cc2)NC(=O)[C@H](Cc2ccccc2)NC(=O)[C@@H](Cc2ccc(O)cc2)NC(=O)CSC[C@@H](C(=O)NCC(N)=O)NC(=O)CCNC(=O)[C@H](CCCNC(=N)N)NC(=O)[C@H](CCCNC(=N)N)NC(=O)[C@H](Cc2ccc(O)cc2)NC(=O)[C@H](C(C)C)NC(=O)[C@H](C(C)C)NC(=O)[C@H](CC(N)=O)NC1=O (stereo partly drawn) — kon (EGFR; binding; SPR): 165000 M⁻¹ s⁻¹
Nc1ncc2c(n1)-c1c([nH]c3ccc(C#CC4CC4)cc13)CCCC2 — remaining binding (EGFR del746-750; binding; competition with immobilised ligand; 1 µM): 72%
CCC(=O)Nc1cc(Nc2nc(N3CCc4sccc4C3)c3cccnc3n2)c(OC)cc1N1CCSCC1 — inhibition (EGFR L858R/T790M; enzyme activity; inhibitor; ELISA; 0.1 µM): 28.8%
O=C1CCc2cc(Nc3cc(OC4CCOCC4)c([N+](=O)[O-])cc3Cl)ccc2N1 — remaining binding (EGFR T790M; cell-free assay; competition with immobilised ligand; 1 µM): 85%
COc1cc(Cl)c(C(=O)N[C@@H](CN[C@H]2CC[C@@H](N)CC2)Cc2ccc(C#N)cc2)cc1-c1ccc(CN[C@H](C)c2ccc(C)cc2)o1 — remaining activity (EGFR; enzyme activity; inhibitor; 1 µM): 103%
N#CCCc1ccc2c(c1)-c1[nH]c3ccc([N+](=O)[O-])cc3c1CC(=O)N2 — remaining signal (EGFR; cell-free assay; 0.5 µM): 94.4%
Cc1cnn2ncc(-c3ccnc(N(C)C)n3)c2c1 — remaining binding (EGFR G719S; binding; 1 µM): 100%
Cc1c(C(=O)O)cc(-c2ccc(C3CCNCC3)cc2)c2ccc(-c3ccc(C(F)(F)F)cc3)cc12 — remaining binding (Epidermal growth factor receptor (EGFR, Homo sapiens, UniProt P00533, del747-750/T751S); cell-free assay; competition with immobilised ligand; 1 µM): 100%
Cc1cnc(Nc2ccc(C(=O)N3CCC(N4CCCC4)CC3)cc2)nc1-c1cc2ccccc2s1 — remaining binding (EGFR del746-750; binding; competition with immobilised ligand; 1 µM): 100%
COc1cc2ncnc(Nc3ccc(Oc4ccccc4)c(C)c3C)c2cc1OC — inhibition (EGFR L858R/T790M; enzyme activity; inhibitor; 1 µM): 17%
c1cncc(-c2cccc(Nc3nccc(NC4CCCCC4)n3)c2)c1 — remaining binding (EGFR; binding; competition with immobilised ligand; 10 µM): 56%
C=CC(=O)Nc1cc(Nc2nc(N3CCc4sccc4C3)c3cccnc3n2)c(OC)cc1N1CCC(N(C)C)CC1 — inhibition (EGFR L858R/T790M; enzyme activity; inhibitor; ELISA; 0.1 µM): 36%
Cc1cnc(NC2CCOCC2)nc1-n1cnc(C(=O)NC(CN)c2cc(F)cc(Cl)c2)c1 (stereo not drawn) — remaining activity (EGFR L858R; enzyme activity; inhibitor; radiometric; 1 µM): 112%
Nc1ncnc2occ(-c3ccc(NC(=O)Nc4cc(C(F)(F)F)ccc4F)cc3)c12 — remaining signal (EGFR L858R; cell-free assay; 20 µM): 19%
CC(C)(O)[C@H]1CC[C@H](Nc2ccc3ncc(-c4cccc(C(F)(F)F)c4)n3n2)CC1 — remaining activity (EGFR; enzyme activity; inhibitor; 1 µM): 80%
F[C@@H]1CCN(c2nccc(-c3cnn4ncccc34)n2)C1 — remaining binding (EGFR del746-750; binding; 1 µM): 66%
O=C(c1ccc(Nc2nccc(-c3cc4ccccc4s3)n2)cc1)N1CCC(N2CCCC2)CC1 — remaining binding (Epidermal growth factor receptor (EGFR, Homo sapiens, UniProt P00533, del752-759); binding; competition with immobilised ligand; 1 µM): 93%
c1ccc(N2CCN(Cc3nc4ccccc4[nH]3)CC2)nc1 — remaining binding (EGFR L858R; cell-free assay; competition with immobilised ligand; 1 µM): 100%
CCC(=O)Nc1cc(Nc2nc(N3CCc4sccc4C3)c3cccnc3n2)c(OC)cc1N1CCN(C(C)=O)CC1 — inhibition (EGFR L858R/T790M; enzyme activity; inhibitor; ELISA; 0.1 µM): 10%
Cc1ccc(NC(=O)c2ccc(C)c(C(F)(F)F)c2)cc1C#Cc1nn(C2CCC(O)CC2)c2ncnc(N)c12 (stereo not drawn) — remaining signal (EGFR T790M; cell-free assay; 10 µM): 4%
Cc1cc(C)c(-n2ccn3nc(-c4cccnc4)cc23)cc1NC(=O)c1cc(C#N)cc(S(F)(F)(F)(F)F)c1 — remaining binding (EGFR L861Q; cell-free assay; competition with immobilised ligand; 0.1 µM): 91.1%
O=C(c1ccc(Nc2ncc(Cl)c(-c3cc4ccccc4s3)n2)cc1)N1CCC(N2CCCC2)CC1 — remaining binding (EGFR L858R; binding; competition with immobilised ligand; 1 µM): 81%
Cc1ccc(NC(=O)c2ccc(CN3CCN(C)CC3)cc2)cc1Nc1nc(-c2cccnc2)cs1 — remaining signal (EGFR; cell-free assay; 0.5 µM): 99.6%
C[C@H]1CCN(c2nccc(-c3cnn4ncccc34)n2)C1 — remaining binding (EGFR G719C; binding; 1 µM): 85%
N#C/C(=C\c1ccc(O)c(O)c1)C(=O)NCc1ccccc1 — remaining signal (EGFR; cell-free assay; 0.5 µM): 72.4%
CC1CCCN1c1nccc(-c2cnn3ncccc23)n1 (stereo not drawn) — remaining binding (EGFR T790M; binding; 1 µM): 100%
Cc1sc(C(=O)NC2COC2)cc1-n1cc(NC(=O)Nc2c(F)cccc2Cl)cn1 — remaining activity (EGFR; enzyme activity; inhibitor; 10 µM): 98.5%
CN(C)c1ncc(F)c(-c2cnn3ncccc23)n1 — remaining binding (EGFR; binding; 1 µM): 82%
O=C(NCCCN1CCOCC1)c1ccc(Nc2nccc(-c3cc4ccccc4s3)n2)cc1 — remaining binding (EGFR T790M; binding; competition with immobilised ligand; 1 µM): 90%
Cc1ccc(C(=O)Nc2ccc(CN3CCN(C)CC3)c(C(F)(F)F)c2)cc1C#Cc1cnc2cccnn12 — remaining signal (EGFR; cell-free assay; 23.5 nM): 55%
c1cnn2ncc(-c3ccnc(N4CCC45COC5)n3)c2c1 — remaining binding (EGFR L858R; binding; 1 µM): 84%
O=c1nc(-c2ccccn2)sc2ccccc12 — remaining binding (EGFR G719C; cell-free assay; competition with immobilised ligand; 1 µM): 77%
N[C@@H]1CCN(c2nccc(-c3cnn4ncccc34)n2)C1 — remaining binding (EGFR L861Q; binding; 1 µM): 92%
CNC(=O)[C@@H]1CC[C@@H](n2c(-c3ccc4cnccc4c3)nc3ccc(C(=O)NCc4cccc(C(N)=O)c4)cc32)C1 — remaining binding (EGFR T790M; binding; competition with immobilised ligand; 1 µM): 72%
